From ChEMBL document CHEMBL4390691, “Discovery of 1,3-dihydro-2H-imidazo[4,5-c]quinolin-2-ones based novel, potent and PI3Kδ selective inhibitors” (Bioorg Med Chem Lett, 2019) come the findings set out here.

SMILES strings stand for the structures.

In one data set the target is T1, CYP2C8 (Homo sapiens, UniProt P10632).
T1 sequence (P10632 whole entry): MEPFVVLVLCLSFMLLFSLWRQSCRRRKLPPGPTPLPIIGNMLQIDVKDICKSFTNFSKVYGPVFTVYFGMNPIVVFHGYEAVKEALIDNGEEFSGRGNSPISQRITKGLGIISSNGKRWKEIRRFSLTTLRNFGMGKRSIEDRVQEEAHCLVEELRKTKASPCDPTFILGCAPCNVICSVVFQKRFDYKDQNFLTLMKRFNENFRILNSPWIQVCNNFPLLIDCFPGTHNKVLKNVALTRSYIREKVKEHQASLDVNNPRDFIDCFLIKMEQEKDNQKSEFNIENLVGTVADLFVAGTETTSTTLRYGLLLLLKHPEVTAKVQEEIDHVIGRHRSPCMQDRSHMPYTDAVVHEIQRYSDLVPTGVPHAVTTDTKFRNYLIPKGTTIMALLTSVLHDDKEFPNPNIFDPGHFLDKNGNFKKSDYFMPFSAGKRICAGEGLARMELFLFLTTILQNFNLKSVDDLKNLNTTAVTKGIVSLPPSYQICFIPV
The experiment in a line: Inhibition of CYP2C8 in human liver microsomes at 10 uM using testosterone/dextromethorphan as probe substrate measured after 10 mins relative to control. Type of data set: ADME. (Liver microsomes are vesicles of endoplasmic reticulum, rich in cytochrome P450 enzymes.)

In data set [1] the target is T2, Phosphatidylinositol 4,5-bisphosphate 3-kinase catalytic subunit delta isoform (Homo sapiens, UniProt O00329).
T2 sequence (O00329 whole entry): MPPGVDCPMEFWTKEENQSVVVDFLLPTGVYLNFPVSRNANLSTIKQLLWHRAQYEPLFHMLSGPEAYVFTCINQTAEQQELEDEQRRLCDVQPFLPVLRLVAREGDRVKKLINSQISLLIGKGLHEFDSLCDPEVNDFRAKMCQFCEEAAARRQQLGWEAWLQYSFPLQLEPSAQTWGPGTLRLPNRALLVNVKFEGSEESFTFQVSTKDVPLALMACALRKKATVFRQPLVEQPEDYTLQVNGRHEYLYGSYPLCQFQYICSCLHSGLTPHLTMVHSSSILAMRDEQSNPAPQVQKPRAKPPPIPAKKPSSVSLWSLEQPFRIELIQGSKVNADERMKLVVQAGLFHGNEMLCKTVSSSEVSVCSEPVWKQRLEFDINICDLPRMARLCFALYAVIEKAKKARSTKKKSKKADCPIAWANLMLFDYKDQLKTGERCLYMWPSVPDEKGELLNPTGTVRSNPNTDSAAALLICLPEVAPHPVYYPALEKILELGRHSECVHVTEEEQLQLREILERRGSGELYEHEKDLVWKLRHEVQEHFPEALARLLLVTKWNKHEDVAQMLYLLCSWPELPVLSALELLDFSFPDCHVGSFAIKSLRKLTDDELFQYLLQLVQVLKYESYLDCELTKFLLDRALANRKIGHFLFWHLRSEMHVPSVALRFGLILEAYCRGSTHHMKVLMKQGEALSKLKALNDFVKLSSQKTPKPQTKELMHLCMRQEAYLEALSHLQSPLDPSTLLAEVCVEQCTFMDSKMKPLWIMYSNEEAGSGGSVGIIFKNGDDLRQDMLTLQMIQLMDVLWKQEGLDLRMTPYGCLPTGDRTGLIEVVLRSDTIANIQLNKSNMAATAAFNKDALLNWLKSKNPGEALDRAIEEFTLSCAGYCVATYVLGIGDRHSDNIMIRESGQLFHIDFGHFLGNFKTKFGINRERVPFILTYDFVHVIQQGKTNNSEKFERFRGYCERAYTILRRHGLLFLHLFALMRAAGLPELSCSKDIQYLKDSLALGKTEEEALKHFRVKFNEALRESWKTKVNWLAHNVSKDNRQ
The experiment in a line: Inhibition of human PI3Kdelta using PIP2 as substrate after 1 hr.

A short description of data set [2]: Half life in C57BL/6J mouse at 3 mg/kg, po measured up to 30 hrs by LC-MS/MS analysis. The format is ADME, organism-based. To be noted: in vivo. A digest of the protocol:
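Male C57BL/6J mice (n = 6) received single doses of 3 mg/kg po or 1 mg/kg iv. Plasma concentrations were measured by LC-MS. Values are mean ± SD. Oral bioavailability (%F) was calculated from the ratio to iv AUC.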

For the next data set, the target named is CYP2C19 (Homo sapiens, UniProt P33261). As to the kind of experiment: Inhibition of CYP2C19 in human liver microsomes at 10 uM using testosterone/dextromethorphan as probe substrate measured after 10 mins relative to control. Type of data set: ADME.
CYP2C19, sequence (P33261 whole entry): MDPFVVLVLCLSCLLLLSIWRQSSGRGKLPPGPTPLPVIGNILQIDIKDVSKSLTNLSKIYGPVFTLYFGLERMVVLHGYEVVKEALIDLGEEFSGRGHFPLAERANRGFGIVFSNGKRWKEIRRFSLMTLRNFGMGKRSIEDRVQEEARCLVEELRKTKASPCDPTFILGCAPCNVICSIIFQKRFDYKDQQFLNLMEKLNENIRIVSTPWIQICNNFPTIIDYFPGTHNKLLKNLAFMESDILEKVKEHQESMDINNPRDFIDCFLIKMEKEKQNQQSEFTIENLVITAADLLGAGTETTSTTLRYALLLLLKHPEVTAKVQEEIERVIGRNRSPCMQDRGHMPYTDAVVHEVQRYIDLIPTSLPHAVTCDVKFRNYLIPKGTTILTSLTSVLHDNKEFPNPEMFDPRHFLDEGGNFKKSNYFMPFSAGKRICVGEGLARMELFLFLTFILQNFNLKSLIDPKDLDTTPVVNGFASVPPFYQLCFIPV

One may read the inhibition as the drop in the measured response relative to a control, in per cent. A lower inhibition goes with a response near the control. Broadly, the IC50 is the concentration that inhibits the measured activity by half. In general, half-life refers to the time in which the quantity being followed falls by half. High values mean slow decline, low ones rapid decline. For the molecule `COc1ccc(Cn2c(=O)n(C)c3c4cc(-c5cnc(OC)c(NS(C)(=O)=O)c5)ccc4ncc32)cc1`, the inhibition at 10 min, 10 µM against CYP2C8 and against CYP2C19 was under 10% in each case. In data set [1], this molecule had an IC50 of 1.9 nM. This molecule also showed a half-life in data set [2] of 3.48 h.
